Results on five molecules are retold here after ChEMBL document CHEMBL5649168, “Discovery of a selective catalytic p300/CBP inhibitor that targets lineage-specific tumours” (Nature, 2017).

SMILES strings stand for the structures. Calls of active or inactive are those of the source. No cut-off for these calls is given here.

Series [1] addresses T1, Histone acetyltransferase p300 (Homo sapiens, UniProt Q09472). Nature of the series: Inhibition of p300 HAT domain (unknown origin) using Biotin-C6-GRGKGGKGLGKGGAK as substrate pretreated with enzyme for 30 mins followed by incubation with substrate for 1 hr by radiometric scintillation proximity assay. (In a scintillation proximity assay essentially only radioactivity close to the scintillant gives light.)

Series [2] has as its target T2, CREB-binding protein/Histone acetyltransferase p300 (Homo sapiens, UniProt Q09472+Q92793). Nature of the series: Inhibition of p300/CBP in human 22Rv1 cells assessed as reduction in H3K9Ac level incubated for 1 hr by Hoechst 33342 staining based high content microscopy analysis. In kind it is cell-based. A digest of the protocol: (§1)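 Cells received an 8-point half-log dilution series from 10 µM. They were then fixed in 10% formaldehyde (10 min, RT), permeabilised with 0.1% Triton X-100 and blocked with 1% BSA for 1 h. Primary antibodies were applied overnight at 4 °C, followed by Alexa488 anti-rabbit, Alexa555 anti-mouse and Hoechst 33342 for 1 h. Fifteen fields per well were imaged and average mean intensity taken. EC50 came from a sigmoidal fit.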

For series [3], the target named is T1, Histone acetyltransferase p300. The series is described as follows: Inhibition of N-terminal 6His-Flag tagged p300-BHC domain (1036 to 1822 residues) (unknown origin) expressed in Sf9 cells using the Bac-to-Bac baculovirus system under EDTA-free condition using biotinylated synthetic Histone-H4 peptide incubated for 30 mins followed by substrate addition and measured after 1hr by TR-FRET assay. A digest of the protocol: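 TR-FRET acetylation of biotinylated histone H4 peptide. Buffer: 100 mM HEPES pH 7.9, 100 mM KCl, 40 µg/mL BSA, 1 mM DTT, 0.01% Triton X-100. The EDTA-free run used protein purified without EDTA and buffer without EDTA. Enzyme at 0.6 nM was preincubated 30 min with compound (3-fold series, 50 µM to 0.00075 µM). Substrates were 2 µM peptide and 0.5 µM acetyl-CoA, 1 h at room temperature. Read by Eu-anti-acetyl-H4 / ULight-streptavidin; IC50 from sigmoidal fit.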
On the technique in general: TR-FRET usually uses a lanthanide donor and a delayed reading to cut background.

For series [4], the target named is T2, CREB-binding protein/Histone acetyltransferase p300. The series is described as follows: Inhibition of p300/CBP in human 22Rv1 cells assessed as reduction in H3K18Ac level incubated for 3 hrs by Hoechst 33342 staining based high content microscopy analysis. In kind it is cell-based. In outline: as §1
Series [5] has the same target. Nature of the series: Inhibition of p300/CBP in human 22Rv1 cells assessed as reduction in H3K9Ac level incubated for 24 hrs by Hoechst 33342 staining based high content microscopy analysis. Format: cell-based. A digest of the protocol:
as §1

Series [6] shares this target. Nature of the series: Inhibition of p300/CBP in human 22Rv1 cells assessed as reduction in H3K18Ac level incubated for 24 hrs by Hoechst 33342 staining based high content microscopy analysis. Format: cell-based. In outline:
as §1

Series [7] has the same target. Nature of the series: Inhibition of p300/CBP in human 22Rv1 cells assessed as reduction in H3K9Ac level incubated for 3 hrs by Hoechst 33342 staining based high content microscopy analysis. Format: cell-based. A digest of the protocol:
as §1

For series [8] the target is unchanged. Nature of the series: Inhibition of p300/CBP in human 22Rv1 cells assessed as reduction in H3K27Ac level incubated for 24 hrs by Hoechst 33342 staining based high content microscopy analysis. Format: cell-based. A digest of the protocol:
as §1

Series [9] has the same target. The series is described as follows: Inhibition of p300/CBP in human PC-3 cells assessed as reduction in H3K9Ac level incubated for 3 hrs by Hoechst 33342 staining based high content microscopy analysis. In kind it is cell-based. A digest of the protocol: (§2)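 PC-3 cells were plated overnight on collagen I-coated plates. They were treated with an 8-point half-log series from 10 µM, then fixed in 10% formaldehyde, permeabilized in 0.1% Triton X-100 and blocked in 1% BSA. Mean intensity was imaged over 15 fields per well; EC50 from sigmoidal fit.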

Series [10] has the same target. Nature of the series: Inhibition of p300/CBP in human PC-3 cells assessed as reduction in H3K27Ac level incubated for 3 hrs by Hoechst 33342 staining based high content microscopy analysis. In kind it is cell-based. In outline: as §2
For series [11], the target named is Ca2+ channel (L, dihydropyridine site) (Homo sapiens, UniProt O60840+Q01668+Q13698+Q13936). The series is described as follows: Inhibition of Ca2+ channel (L, dihydropyridine site) (unknown origin) at 10 uM by radioligand binding assay relative to control. In kind it is protein assay.
Series [12] concerns the target T2, CREB-binding protein/Histone acetyltransferase p300. Nature of the series: Inhibition of p300/CBP in human 22Rv1 cells assessed as reduction in H3K18Ac level incubated for 1 hr by Hoechst 33342 staining based high content microscopy analysis. In kind it is cell-based. In outline:
as §1

The target in the next series is MAO-A (Homo sapiens, UniProt P21397). The series is described as follows: Inhibition of MAO-A (unknown origin) at 10 uM by radioligand binding assay relative to control.
Series [13] deals with T2, CREB-binding protein/Histone acetyltransferase p300. Nature of the series: Inhibition of p300/CBP in human PC-3 cells assessed as reduction in H3K18Ac level incubated for 3 hrs by Hoechst 33342 staining based high content microscopy analysis. Format: cell-based.
The target of another series is CREB-binding protein (Homo sapiens, UniProt Q92793). Nature of the series: Inhibition of N-terminal 6His-Flag tagged CBP-BHC domain (1072 to 1859 residues) (unknown origin) expressed in Sf9 cells using the Bac-to-Bac baculovirus system under EDTA-free condition using biotinylated synthetic Histone-H4 peptide incubated for 30 mins followed by substrate addition and measured after 1hr by TR-FRET assay.
CREB-binding protein, sequence (Q92793 whole entry, the tested form may be a part): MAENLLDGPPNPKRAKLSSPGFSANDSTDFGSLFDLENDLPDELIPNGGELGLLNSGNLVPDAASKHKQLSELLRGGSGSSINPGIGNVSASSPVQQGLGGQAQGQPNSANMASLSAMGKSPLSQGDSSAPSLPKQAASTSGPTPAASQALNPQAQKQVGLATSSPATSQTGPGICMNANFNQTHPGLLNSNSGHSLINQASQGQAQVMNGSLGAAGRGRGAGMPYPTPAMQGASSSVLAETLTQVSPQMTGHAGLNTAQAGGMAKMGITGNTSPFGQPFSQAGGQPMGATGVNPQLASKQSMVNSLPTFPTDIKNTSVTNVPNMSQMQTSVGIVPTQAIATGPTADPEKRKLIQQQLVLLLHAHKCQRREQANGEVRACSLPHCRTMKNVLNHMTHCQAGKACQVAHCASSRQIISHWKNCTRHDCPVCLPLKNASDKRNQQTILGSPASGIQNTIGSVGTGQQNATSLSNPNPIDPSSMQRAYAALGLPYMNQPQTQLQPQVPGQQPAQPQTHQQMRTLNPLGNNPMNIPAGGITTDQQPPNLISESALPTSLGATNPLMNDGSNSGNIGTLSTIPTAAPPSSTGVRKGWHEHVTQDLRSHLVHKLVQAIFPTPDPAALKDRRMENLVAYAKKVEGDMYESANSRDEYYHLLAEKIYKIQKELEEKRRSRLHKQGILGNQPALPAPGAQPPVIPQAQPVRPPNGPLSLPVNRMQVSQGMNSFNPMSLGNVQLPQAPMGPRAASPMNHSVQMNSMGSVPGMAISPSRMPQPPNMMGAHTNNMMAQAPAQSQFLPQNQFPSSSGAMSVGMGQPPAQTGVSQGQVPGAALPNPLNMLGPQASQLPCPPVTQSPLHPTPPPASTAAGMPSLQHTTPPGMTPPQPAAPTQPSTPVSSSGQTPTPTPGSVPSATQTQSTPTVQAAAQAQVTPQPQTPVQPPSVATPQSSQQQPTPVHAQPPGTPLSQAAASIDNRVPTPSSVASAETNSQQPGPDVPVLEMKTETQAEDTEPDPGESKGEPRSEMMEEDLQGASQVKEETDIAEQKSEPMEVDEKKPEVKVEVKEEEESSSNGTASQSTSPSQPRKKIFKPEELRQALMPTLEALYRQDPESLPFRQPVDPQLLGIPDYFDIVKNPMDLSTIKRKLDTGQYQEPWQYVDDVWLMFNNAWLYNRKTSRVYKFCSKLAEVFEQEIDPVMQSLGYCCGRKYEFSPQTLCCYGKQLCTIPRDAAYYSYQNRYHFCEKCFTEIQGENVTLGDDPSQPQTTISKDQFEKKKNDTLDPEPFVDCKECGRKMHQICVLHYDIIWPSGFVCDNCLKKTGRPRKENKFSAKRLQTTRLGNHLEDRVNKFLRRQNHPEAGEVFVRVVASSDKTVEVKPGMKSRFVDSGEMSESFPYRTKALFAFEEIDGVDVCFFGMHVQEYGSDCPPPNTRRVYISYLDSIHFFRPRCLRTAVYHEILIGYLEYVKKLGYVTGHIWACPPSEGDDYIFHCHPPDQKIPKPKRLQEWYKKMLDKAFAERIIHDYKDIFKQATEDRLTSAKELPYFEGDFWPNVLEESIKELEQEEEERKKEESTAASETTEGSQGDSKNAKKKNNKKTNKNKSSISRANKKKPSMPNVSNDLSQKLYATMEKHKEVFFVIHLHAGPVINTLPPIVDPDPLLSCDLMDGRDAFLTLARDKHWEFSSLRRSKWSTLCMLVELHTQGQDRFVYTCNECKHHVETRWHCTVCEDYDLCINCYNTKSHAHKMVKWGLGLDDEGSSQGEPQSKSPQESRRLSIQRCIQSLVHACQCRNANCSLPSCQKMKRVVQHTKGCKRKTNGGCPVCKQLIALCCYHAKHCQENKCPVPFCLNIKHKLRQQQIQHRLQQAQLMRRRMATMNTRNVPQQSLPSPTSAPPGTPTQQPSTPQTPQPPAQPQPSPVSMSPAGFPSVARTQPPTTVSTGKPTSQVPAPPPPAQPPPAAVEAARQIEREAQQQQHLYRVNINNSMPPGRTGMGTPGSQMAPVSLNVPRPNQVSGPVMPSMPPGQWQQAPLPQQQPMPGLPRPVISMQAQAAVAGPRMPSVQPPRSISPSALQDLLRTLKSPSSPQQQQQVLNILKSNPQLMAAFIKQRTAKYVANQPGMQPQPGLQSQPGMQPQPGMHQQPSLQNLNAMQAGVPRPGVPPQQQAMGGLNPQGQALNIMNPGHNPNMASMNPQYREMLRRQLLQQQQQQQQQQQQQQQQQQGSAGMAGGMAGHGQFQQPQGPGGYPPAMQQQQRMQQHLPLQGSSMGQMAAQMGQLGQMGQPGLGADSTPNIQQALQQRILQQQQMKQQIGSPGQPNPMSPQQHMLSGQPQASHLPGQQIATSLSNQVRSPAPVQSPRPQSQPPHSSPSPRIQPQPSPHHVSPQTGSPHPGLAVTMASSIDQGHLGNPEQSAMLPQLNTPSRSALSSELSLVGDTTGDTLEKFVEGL

Series [14] concerns the target T1, Histone acetyltransferase p300. The series is described as follows: Binding affinity to recombinant human p300 HAT domain expressed in Escherichia coli BL21-CodonPlus(DE3)-RIL cells assessed as dissociation constant using CMLVELHTQSQDRF as substrate by surface plasmon resonance analysis. Background: Surface plasmon resonance follows binding to a sensor surface in real time, without labels.

Another series concerns the target MAO-B (Homo sapiens, UniProt P27338). The series is described as follows: Inhibition of human recombinant MAO-B at 10 uM by radioligand binding assay relative to control.
Series [15] addresses T2, CREB-binding protein/Histone acetyltransferase p300. The following applies: 22Rv1, dose 0.3-3 mM.

T2 sequence (Q09472 whole entry, looked up): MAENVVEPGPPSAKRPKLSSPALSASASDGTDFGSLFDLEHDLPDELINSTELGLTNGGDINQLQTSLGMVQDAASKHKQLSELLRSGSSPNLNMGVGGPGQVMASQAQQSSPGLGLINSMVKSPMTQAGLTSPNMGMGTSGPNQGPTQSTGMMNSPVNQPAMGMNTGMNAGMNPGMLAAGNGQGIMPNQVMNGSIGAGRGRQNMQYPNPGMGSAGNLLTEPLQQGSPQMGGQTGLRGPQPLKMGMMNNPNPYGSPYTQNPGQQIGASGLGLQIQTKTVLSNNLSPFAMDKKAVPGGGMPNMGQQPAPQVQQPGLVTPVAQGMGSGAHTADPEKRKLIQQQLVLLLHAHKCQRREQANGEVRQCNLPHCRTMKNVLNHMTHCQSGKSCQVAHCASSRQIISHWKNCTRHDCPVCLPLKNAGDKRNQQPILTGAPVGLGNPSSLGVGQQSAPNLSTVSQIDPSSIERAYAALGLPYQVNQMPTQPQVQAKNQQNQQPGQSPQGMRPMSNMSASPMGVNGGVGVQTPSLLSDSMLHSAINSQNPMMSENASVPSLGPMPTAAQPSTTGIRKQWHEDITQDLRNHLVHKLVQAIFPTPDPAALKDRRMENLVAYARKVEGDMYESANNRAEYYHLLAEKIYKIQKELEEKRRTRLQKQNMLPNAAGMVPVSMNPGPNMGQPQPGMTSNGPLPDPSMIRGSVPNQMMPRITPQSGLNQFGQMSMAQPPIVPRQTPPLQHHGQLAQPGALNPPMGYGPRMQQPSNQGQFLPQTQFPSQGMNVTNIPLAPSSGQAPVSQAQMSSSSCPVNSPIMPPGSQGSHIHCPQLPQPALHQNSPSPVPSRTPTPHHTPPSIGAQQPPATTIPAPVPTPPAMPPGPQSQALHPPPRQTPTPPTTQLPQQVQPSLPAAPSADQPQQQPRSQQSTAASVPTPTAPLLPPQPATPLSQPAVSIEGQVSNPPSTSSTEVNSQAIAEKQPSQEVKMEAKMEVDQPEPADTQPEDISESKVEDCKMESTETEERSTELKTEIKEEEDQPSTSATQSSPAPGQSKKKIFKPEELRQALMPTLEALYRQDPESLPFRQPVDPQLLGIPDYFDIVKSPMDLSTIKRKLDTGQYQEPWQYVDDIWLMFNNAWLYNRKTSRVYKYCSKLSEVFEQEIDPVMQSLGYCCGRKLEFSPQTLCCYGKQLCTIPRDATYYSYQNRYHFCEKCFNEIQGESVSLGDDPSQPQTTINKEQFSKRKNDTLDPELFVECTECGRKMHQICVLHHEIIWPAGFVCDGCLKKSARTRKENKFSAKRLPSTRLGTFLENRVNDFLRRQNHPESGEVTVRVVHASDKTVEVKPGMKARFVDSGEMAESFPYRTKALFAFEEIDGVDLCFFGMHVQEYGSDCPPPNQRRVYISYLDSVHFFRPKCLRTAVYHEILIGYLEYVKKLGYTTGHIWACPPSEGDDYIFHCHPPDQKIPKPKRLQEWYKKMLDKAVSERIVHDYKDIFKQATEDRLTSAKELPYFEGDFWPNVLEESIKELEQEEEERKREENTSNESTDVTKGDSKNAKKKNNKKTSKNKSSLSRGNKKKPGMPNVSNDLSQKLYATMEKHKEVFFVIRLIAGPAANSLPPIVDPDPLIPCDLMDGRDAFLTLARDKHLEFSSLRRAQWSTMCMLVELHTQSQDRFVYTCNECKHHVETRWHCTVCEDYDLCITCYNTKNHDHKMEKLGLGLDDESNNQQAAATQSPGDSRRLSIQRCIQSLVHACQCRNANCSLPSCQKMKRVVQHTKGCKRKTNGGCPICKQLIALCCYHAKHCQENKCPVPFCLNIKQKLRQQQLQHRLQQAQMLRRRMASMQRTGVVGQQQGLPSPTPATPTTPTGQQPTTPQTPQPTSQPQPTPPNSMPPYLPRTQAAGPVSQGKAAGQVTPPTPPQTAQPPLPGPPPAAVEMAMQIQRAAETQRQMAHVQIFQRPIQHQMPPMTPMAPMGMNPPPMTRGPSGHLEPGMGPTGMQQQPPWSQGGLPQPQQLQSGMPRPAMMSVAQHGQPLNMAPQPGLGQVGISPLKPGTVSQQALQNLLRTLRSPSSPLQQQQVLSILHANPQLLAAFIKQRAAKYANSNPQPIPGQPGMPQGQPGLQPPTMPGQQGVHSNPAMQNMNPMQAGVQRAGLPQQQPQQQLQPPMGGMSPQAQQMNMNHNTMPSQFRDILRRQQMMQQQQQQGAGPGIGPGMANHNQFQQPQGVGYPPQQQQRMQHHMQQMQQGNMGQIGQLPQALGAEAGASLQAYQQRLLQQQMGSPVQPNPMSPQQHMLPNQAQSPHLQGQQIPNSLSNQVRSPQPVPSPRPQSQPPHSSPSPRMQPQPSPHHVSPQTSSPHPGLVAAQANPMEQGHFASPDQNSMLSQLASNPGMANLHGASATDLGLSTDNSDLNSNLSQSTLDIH
T2 sequence (Q92793 whole entry, looked up): as the sequence (Q92793 whole entry, the tested form may be a part) above
T1 sequence (Q09472 whole entry, the tested form may be a part): as the sequence (Q09472 whole entry, looked up) above

For `CNC(=O)Nc1ccc2c(c1)[C@@]1(CC2)OC(=O)N(CC(=O)N(Cc2ccc(F)cc2)[C@@H](C)C(F)(F)F)C1=O` [A-486], the IC50 (in general, the concentration at which inhibition is half-maximal) in series [1] was more than 50 µM; in series [3] it was more than 10 µM; at CREB-binding protein, 9.03 µM. For the same molecule, the INH in [2], in [4], in series [5], in series [6], in series [7] and in series [8] was more than 10 µM in each case. Moreover, the INH in series [12] is more than 10 µM. The EC50 in series [9], in [10] and in series [13] was more than 10 µM each time. Moreover, the inhibition entry in series [9] and in series [10] was “inactive” in each case. The inhibition (in general, the relative decrease from the control value, in per cent) at 10 µM in [11] is -3%; on MAO-A, 7%; at MAO-B, 0%. Besides, in [14], the Kd (usually a measure of binding affinity in units of concentration) came to 20 µM.

For `CC(C1CC1)N(Cc1ccccc1)C(=O)CN1C(=O)NC(Cc2c[nH]c3ccccc23)C1=O` (stereo not drawn), the IC50 in series [1] stood at 5.1 µM.

As for `C=C(C)[C@H](CC=C(C)C)C[C@]12C[C@H](CC=C(C)C)C(C)(C)[C@](CC=C(C)C)(C(=O)C(C(=O)c3ccc(O)c(O)c3)=C1O)C2=O`, in series [1], the IC50 was determined as 5 µM.

On to `NS(=O)(=O)c1ccc(NC(=O)CN2C(=O)SC(=C3CCCCC3)C2=O)cc1`, for which the half-maximal inhibitory concentration (IC50) in series [1] was determined as 11.5 µM.

Take `CNC(=O)c1ccc(N2C(=S)N(c3ccc(C#N)c(C(F)(F)F)c3)C(=O)C2(C)C)cc1F`: the inhibition entry in series [15] was “inactive”.
